pKi: −log10 of the molar value.
Biological target: T1, GABA-A receptor; alpha-3/beta-3/gamma-2 (Homo sapiens, UniProt P18507+P28472+P34903)
T1 sequence (P18507 whole entry): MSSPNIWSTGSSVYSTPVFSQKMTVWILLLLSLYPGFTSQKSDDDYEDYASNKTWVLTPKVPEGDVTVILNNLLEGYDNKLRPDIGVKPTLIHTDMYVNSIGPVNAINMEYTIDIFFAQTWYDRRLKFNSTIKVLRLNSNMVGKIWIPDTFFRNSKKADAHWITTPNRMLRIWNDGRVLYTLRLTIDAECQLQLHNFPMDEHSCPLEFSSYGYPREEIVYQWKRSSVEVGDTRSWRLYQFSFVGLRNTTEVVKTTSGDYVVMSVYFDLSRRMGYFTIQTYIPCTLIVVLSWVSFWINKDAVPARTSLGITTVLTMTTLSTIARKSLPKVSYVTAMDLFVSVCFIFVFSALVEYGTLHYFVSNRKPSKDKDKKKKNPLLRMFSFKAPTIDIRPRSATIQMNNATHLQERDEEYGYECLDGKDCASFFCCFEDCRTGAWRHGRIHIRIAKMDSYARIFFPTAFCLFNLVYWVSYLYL
T1 sequence (P28472 whole entry): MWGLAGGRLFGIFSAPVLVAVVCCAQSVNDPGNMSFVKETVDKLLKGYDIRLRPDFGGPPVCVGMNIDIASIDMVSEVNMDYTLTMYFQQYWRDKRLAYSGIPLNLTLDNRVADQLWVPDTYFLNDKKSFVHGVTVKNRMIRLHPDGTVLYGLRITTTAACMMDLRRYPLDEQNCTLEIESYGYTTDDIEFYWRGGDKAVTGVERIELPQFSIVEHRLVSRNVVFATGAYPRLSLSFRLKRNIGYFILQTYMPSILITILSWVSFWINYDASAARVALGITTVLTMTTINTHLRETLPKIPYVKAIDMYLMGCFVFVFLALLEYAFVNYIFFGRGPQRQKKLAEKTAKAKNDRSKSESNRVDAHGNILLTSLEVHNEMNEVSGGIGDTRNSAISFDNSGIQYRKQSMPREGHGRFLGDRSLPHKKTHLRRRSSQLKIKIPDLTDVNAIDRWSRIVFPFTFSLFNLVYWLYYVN
T1 sequence (P34903 whole entry): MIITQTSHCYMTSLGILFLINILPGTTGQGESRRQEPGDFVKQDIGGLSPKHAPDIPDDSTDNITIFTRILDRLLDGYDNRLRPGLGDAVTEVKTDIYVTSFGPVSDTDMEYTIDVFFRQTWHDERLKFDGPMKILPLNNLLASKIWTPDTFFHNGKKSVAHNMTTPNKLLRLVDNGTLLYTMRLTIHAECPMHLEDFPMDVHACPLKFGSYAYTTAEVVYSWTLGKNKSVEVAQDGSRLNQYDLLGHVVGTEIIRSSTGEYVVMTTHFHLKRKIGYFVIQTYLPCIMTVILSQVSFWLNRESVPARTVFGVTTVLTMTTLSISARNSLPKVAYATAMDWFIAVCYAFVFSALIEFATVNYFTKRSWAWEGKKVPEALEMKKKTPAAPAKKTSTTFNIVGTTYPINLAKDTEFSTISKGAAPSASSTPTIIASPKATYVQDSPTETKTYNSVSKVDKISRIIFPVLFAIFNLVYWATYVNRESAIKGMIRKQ
Assay: Displacement of [3H]-Ro- 15-1788 binding from human recombinant Gamma-aminobutyric acid A receptor alpha-3-beta-3-gamma-2 expressed in mouse fibroblast L(tk-) cells (30 min at 24 degrees C, pH 7.4)
Type: cell-based
Procedure, shortened: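 Membranes from L(tk-) cells stably expressing human α1, α3 or α5 β3γ2 in 50 mM Tris pH 7.4. [3H]Ro15-1788 at 1.8 nM final, 30 min at 24 °C. Nonspecific binding set with 10 µM flunitrazepam, total binding in 0.1% DMSO. Filtration, scintillation counting. Ki is mean ± SEM of ≥3 independent determinations.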

Q: `N#Cc1cccc(-c2cnnc(-c3ccccc3)c2)c1` was tested. Which pKi did it give?
A: 7.85
